Assay: Toxicity liver stage against HepG2, at 10uM
Type: cell-based
Design: test concentration 10 uM, cell line HepG2-A16-CD81EGFP
Details: human, HepG2-A16-CD81EGFP cells; read-out: INHIBITION
How it was run: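 Uninfected HepG2-A16-CD81EGFP cells, 3 × 10^3 per well, 1536-well, plated on prespotted compound at 10 μM final, parasite-free screening media added to match infected plates; puromycin 10 μM positive, DMSO 0.5% negative; run in parallel with 48 h PbLuc assay at 37 °C, 5% CO2; viability by CellTiter-Glo luminescence, normalized to controls.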

SMILES | cytotoxicity at 10 µM
COc1ccc(-c2nnc([C@H]3CCN(CC4CC4)C3)o2)cc1 | -4.6%
CN1C[C@H](O)C[C@H]1c1nc(-c2ccc3c(c2)OCO3)no1 | 6.88%
O=c1c2cnc(N3CCOCC3)nc2ccn1-c1ccccc1 | -3.12%
Cn1cc(NC(=O)c2cc3c(s2)CCCC3)cn1 | -2.17%
Cc1cnc(C(=O)NCC2Cc3ccccc3O2)cn1 (configuration not stated) | -0.71%
N#Cc1cccnc1NCCc1cc(F)cc2c1OCOC2 | 19.5%
O=C(Nc1cnc(C2CC2)nc1)N1CCCC1 | -14.9%
Cn1cccc(NC(=O)COc2ccc(Cl)cc2)c1=O | 4.69%
COc1ccccc1OCCC(=O)NCc1ncc(C)c(OC)c1C | -3.63%
CC(C(=O)NC(C)(C)C)N1CCC(C(=O)Nc2cnccn2)CC1 (configuration not stated) | -1.36%
COc1ccccc1OCc1cc(C(=O)N2CCS(=O)(=O)CC2)n[nH]1 | -2.93%
COc1ccc(F)cc1C(=O)N1CC(c2ccncc2)C1 | -4.93%
COc1ccccc1OCc1cc(C(=O)N2[C@H](C)CC[C@@H]2C)n[nH]1 | -2.01%
Cc1ncsc1CCNC(=O)Cn1nc(C)n(Cc2ccccc2)c1=O | 7.48%
O=C(NCc1ccccn1)C1=NN(c2ccccc2)C(=O)CN1 | -0.855%
Cc1ccc(SCCN(C)C(=O)c2cn(C3CCC(N)CC3)nn2)cc1 (configuration not stated) | -8.59%
Cc1ccc2nc(CNCCCOc3ccccc3)cc(O)c2c1 [UCSF924] | 5.5%
